Consider eleven compounds from ChEMBL document CHEMBL1125714, “Novel class of amino acid antagonists at non-N-methyl-D-aspartic acid excitatory amino acid receptors. Synthesis, in vitro and in vivo pharmacology, and neuroprotection” (J Med Chem, 1991).

Molecules are shown by their SMILES. Several values for one entry are separate records, joined by “and”; a condition that tells them apart may be missing. Equal entries are not always repeated.

Broadly, the IC50 is the point on the concentration scale where inhibition reaches its midpoint.

For test [1], the target named is Glutamate receptor ionotropic AMPA (Homo sapiens, UniProt P42261+P42262+P42263+P48058). The experiment in a line: Inhibition of the binding of radioligand [3H]AMPA in the presence at low-affinity AMPA receptor sites. The format is protein-complex assay.
Test [2] in a line: Inhibition of the binding of radioligand [3H]AMPA in the presence at Non N-methyl-D-aspartate glutamate receptor. An outline of the steps: (§1)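 Rat brain membrane [3H]AMPA binding run with 100 mM isothiocyanate present, so both high- and low-affinity AMPA sites are detected. Competitors were tested over concentration ranges of 1–1000 μM, and the IC50 was calculated from displacement data.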

Test [3] is described as follows: Inhibition of the binding of radioligand [3H]AMPA in the presence of the compound. at Non N-methyl-D-aspartate glutamate receptor. The method, boiled down:
as §1

The species entered for test [4] is Rattus norvegicus. The experiment in a line: Neuroprotective effect evaluated for excitatory amino acid receptor antagonism with the concentration at 1 uL in the corpus striatum of 5 rats with glutamic acid decarboxylase as the marker enzyme. The format is functional. An outline of the steps:
(§2)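 […]-anaesthetised rats (4 mL/kg ip), stereotaxic cannula into corpus striatum; 1 µL infused containing kainate (10 nmol), quinolinic acid (300 nmol) or AMPA (100 nmol), with or without co-infused antagonist. After 3-day recovery, striata were homogenised in 50 mM Tris-HCl pH 7.4 with 0.2% Triton X-100 and spun 10000g for 10 min. Choline acetyltransferase or glutamic acid decarboxylase activity was reported as % remaining versus non-lesioned striatum.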

The species named for test [5] is Rattus norvegicus. Kind of test: Neuroprotective effect evaluated for excitatory amino acid receptor antagonism with the concentration at 1 uL in the corpus striatum of 5 rats with choline acetyltransferase as the marker enzyme. The format is functional. An outline of the steps:
as §2

The species entered for test [6] is Rattus norvegicus. Kind of test: Neuroprotective effect evaluated for excitatory amino acid receptor antagonism with the concentration at 1 uL in the corpus striatum of 9 rats with choline acetyltransferase as the marker enzyme. The format is functional. The method, boiled down:
as §2

The species named for test [7] is Rattus norvegicus. The experiment in a line: Neuroprotective effect evaluated for excitatory amino acid receptor antagonism with the concentration at 1 uL in the corpus striatum of 9 rats with glutamic acid decarboxylase as the marker enzyme. The format is functional. The method, boiled down:
as §2

The species entered for test [8] is Rattus norvegicus. Kind of test: Neuroprotective effect evaluated for excitatory amino acid receptor antagonism with the concentration at 1 uL in the corpus striatum of 14 rats with glutamic acid decarboxylase as the marker enzyme. The format is functional. The method, boiled down: as §2
Test [9] is filed under the species Rattus norvegicus. The experiment in a line: Neuroprotective effect evaluated for excitatory amino acid receptor antagonism with the concentration at 1 uL in the corpus striatum of 14 rats with choline acetyltransferase as the marker enzyme. The format is functional. Details: concentration or dose not given beside the values. The method, boiled down:
as §2

For test [10], the species on record is Rattus norvegicus. The experiment in a line: Neuroprotective effect evaluated for excitatory amino acid receptor antagonism with the concentration at 1 uL in the corpus striatum of 7 rats with choline acetyltransferase as the marker enzyme. The format is functional. The method, boiled down:
as §2

The species entered for test [11] is Rattus norvegicus. The experiment in a line: Neuroprotective effect evaluated for excitatory amino acid receptor antagonism with the concentration at 1 uL in the corpus striatum of 7 rats with glutamic acid decarboxylase as the marker enzyme. The format is functional. An outline of the steps:
as §2

The species named for test [12] is Rattus norvegicus. The experiment in a line: Neuroprotective effect evaluated for excitatory amino acid receptor antagonism with the concentration at 1 uL in the corpus striatum of 3 rats with choline acetyltransferase as the marker enzyme. The format is functional. An outline of the steps: (§3)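 Rat corpus striatum, stereotaxic infusion under […] anaesthesia (4 mL/kg ip). 1 μL solution held KAIN 10 nmol, quinolinic acid 300 nmol or AMPA 100 nmol, with or without antagonist 150 nmol. After 3 days recovery, striatum was homogenized in Tris-HCl/Triton X-100 and spun at 10000g. Choline acetyltransferase and glutamic acid decarboxylase activities were read as percent of non-lesioned tissue.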

The species named for test [13] is Rattus norvegicus. The experiment in a line: Neuroprotective effect evaluated for excitatory amino acid receptor antagonism with the concentration at 1 uL in the corpus striatum of 3 rats with glutamic acid decarboxylase as the marker enzyme. The format is functional. An outline of the steps:
as §3

In the case of `Cc1onc(OCC(=O)O)c1CC(N)C(=O)O` (stereo unspecified), the IC50 in test [1] stood at 98 µM; in test [2], 90 µM.

Turning to `Cc1onc(O)c1Cn1oc(C)c(CC(N)C(=O)O)c1=O` (stereo unspecified), the IC50 was found to be 335 µM in test [1] and 29 µM in [3].

`O=C(O)C1CN(CCCP(=O)(O)O)CCN1.O=C(O)c1cccnc1C(=O)O` (stereo unspecified): the Enzyme activity in the test filed under Rattus norvegicus [4] was 99%; in the test listed under Rattus norvegicus [5], 98%.

Consider `Cc1onc(O)c1CC(N)C(=O)O.Cc1onc(O)c1Cn1oc(C)c(CC(N)C(=O)O)c1=O` (stereo unspecified), for which the Enzyme activity worked out at 53% in the test filed under Rattus norvegicus [6] and 39% in the test listed under Rattus norvegicus [7].

Take `Cc1onc(O)c1Cn1oc(C)c(CC(N)C(=O)O)c1=O.O=C(O)c1cccnc1C(=O)O` (stereo unspecified): the figures for the Enzyme activity in the test listed under Rattus norvegicus [4] and in the test listed under Rattus norvegicus [5] were 49% and 50%, respectively.

As to `Cc1onc(O)c1CC(N)C(=O)O.Cc1onc(OCC(=O)O)c1CC(N)C(=O)O` (stereo unspecified), the Enzyme activity in the test filed under Rattus norvegicus [8] was 62%; in the test filed under Rattus norvegicus [9] it was 68%.

For `Cc1onc(O)c1CC(N)C(=O)O` [(R,S)-AMPA], in the test listed under Rattus norvegicus [9], the Enzyme activity is 53% and 40%.

`O=C(O)c1cccnc1C(=O)O` [QUINOLINIC ACID]: the Enzyme activity is reported as 53% in the test listed under Rattus norvegicus [8] and 61% in the test listed under Rattus norvegicus [9].

On to `Cc1onc(O)c1CC(N)C(=O)O.O=C(O)C1CN(CCCP(=O)(O)O)CCN1` (stereo unspecified), for which the Enzyme activity in the test listed under Rattus norvegicus [10] is recorded as 55%; in the test filed under Rattus norvegicus [11] it was 50%.

Take `Cc1onc(OCC(=O)O)c1CC(N)C(=O)O.O=C(O)c1cccnc1C(=O)O` (stereo unspecified): the results for the Enzyme activity in the test filed under Rattus norvegicus [12] and in the test filed under Rattus norvegicus [13] were 52% and 64%, respectively.

For the compound `C=C(C)[C@H]1CN[C@H](C(=O)O)[C@H]1CC(=O)O` [KAINIC ACID], the Enzyme activity in the test filed under Rattus norvegicus [10] was found to be 34%; in the test filed under Rattus norvegicus [11], 44%.
